Experimental data as given in ChEMBL document CHEMBL5579886, “Selective Degradation of MLK3 by a Novel CEP1347-VHL-02 PROTAC Compound Limits the Oncogenic Potential of TNBC” (J Med Chem, 2024).
The source made the active and inactive calls. The rule behind the calls is not given here.

What was measured:
[1] = molecular target: T1, von Hippel-Lindau disease tumor suppressor/Mitogen-activated protein kinase kinase kinase 11 (Homo sapiens, UniProt Q16584+P40337); test: PROTAC activity at VHL/DOX-inducible MLK3 (unknown origin) overexpressed in human HCC1806 cells assessed as protein degradation at 0.5 uM measured after 2 hrs by immunoblot analysis relative to control; type: cell-based
Procedure, shortened: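 HCC1806 cells with DOX-inducible MLK3 were induced with 1 μg/mL DOX for 24 h, then treated at 0.5 μM for times from 2 to 24 h, with DMSO as control. MLK3 was measured by immunoblot of RIPA lysates with ECL detection.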
Target sequence in this assay (P40337 whole entry, looked up): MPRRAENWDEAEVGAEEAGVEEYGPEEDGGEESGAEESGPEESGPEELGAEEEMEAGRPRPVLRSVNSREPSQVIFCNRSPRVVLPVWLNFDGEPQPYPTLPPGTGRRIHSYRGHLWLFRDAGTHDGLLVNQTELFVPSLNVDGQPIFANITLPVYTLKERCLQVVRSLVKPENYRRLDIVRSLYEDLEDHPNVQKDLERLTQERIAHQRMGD
Target sequence in this assay (Q16584 whole entry, looked up): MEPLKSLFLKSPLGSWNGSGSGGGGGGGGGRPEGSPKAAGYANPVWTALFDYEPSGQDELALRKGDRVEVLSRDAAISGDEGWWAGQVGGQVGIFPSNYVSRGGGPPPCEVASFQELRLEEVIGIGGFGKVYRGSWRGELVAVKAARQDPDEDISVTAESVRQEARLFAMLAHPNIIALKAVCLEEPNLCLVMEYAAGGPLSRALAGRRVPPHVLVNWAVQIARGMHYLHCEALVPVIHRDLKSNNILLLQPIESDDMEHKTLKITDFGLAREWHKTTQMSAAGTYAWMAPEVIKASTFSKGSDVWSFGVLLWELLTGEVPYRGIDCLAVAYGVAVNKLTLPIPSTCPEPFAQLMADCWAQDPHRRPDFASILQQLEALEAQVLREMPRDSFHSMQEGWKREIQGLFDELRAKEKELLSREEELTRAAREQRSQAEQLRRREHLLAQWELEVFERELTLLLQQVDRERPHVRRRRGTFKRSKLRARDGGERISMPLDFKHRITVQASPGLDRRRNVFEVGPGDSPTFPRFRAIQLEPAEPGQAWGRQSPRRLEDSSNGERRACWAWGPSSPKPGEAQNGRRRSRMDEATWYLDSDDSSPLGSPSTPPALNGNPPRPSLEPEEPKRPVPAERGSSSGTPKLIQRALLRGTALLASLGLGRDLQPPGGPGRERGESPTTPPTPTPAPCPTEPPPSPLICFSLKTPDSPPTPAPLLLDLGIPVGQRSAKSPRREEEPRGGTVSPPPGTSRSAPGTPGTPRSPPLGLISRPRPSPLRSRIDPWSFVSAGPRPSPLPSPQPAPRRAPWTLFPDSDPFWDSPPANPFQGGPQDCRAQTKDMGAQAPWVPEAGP

[2] = molecular target: von Hippel-Lindau disease tumor suppressor/Mitogen-activated protein kinase kinase kinase 10 (Homo sapiens) (UniProt Q02779+P40337); test: PROTAC activity at VHL/DOX-inducible MLK2 (unknown origin) overexpressed in human A-375 cells assessed as protein degradation at 0.1 to 5 uM incubated for 24 hrs by immunoblot analysis; type: cell-based; settings: dose 0.1-5 µM
Procedure, shortened: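 A375 cells carried lentiviral DOX-inducible MLK1, MLK2 or MLK4 and were grown in RPMI-1640 with 10% FBS. Cells were seeded at 100 000/well and induced with 1 μg/mL DOX. After 24 h they were treated at 0.1–5 μM for 24 h, with DMSO as control. Levels were read by ECL immunoblot of RIPA lysates, with GAPDH or β-actin loading control.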

[3] = molecular target: T1, von Hippel-Lindau disease tumor suppressor/Mitogen-activated protein kinase kinase kinase 11; test: PROTAC activity at VHL/DOX-inducible MLK3 (unknown origin) overexpressed in human HCC1806 cells assessed as protein degradation at 0.5 uM measured after 24 hrs by shotgun proteomic analysis; type: cell-based
Procedure, shortened: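 HCC1806 cells with DOX-inducible MLK3 were seeded at 150 000/well and induced with DOX for 24 h, then treated with 0.5 μM PROTAC or DMSO for 24 h. Total lysates were chloroform/methanol precipitated, reduced and alkylated with TCEP/CAA, and trypsin-digested at 37 °C overnight. Shotgun LC-MS/MS followed, with log2 fold change and t-test p-values (n = 3).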
Target sequence in this assay (P40337 whole entry, looked up): as the sequence (P40337 whole entry, looked up) above
Target sequence in this assay (Q16584 whole entry, looked up): as the sequence (Q16584 whole entry, looked up) above

[4] = molecular target: T1, von Hippel-Lindau disease tumor suppressor/Mitogen-activated protein kinase kinase kinase 11; test: PROTAC activity at VHL/MLK3 in human MDA-MB-468 cells assessed as half life of protein degradation at 1 uM by Western blot analysis; type: cell-based
Procedure, shortened: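 Endogenous MLK3: cells seeded at 100 000/well, treated next day with 1 μM PROTAC for 4–48 h, DMSO control; immunoblot with GAPDH or β-actin loading control. Remaining MLK3 quantified over time and t1/2 derived.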
Target sequence in this assay (P40337 whole entry, looked up): as the sequence (P40337 whole entry, looked up) above
Target sequence in this assay (Q16584 whole entry, looked up): as the sequence (Q16584 whole entry, looked up) above

[5] = molecular target: T1, von Hippel-Lindau disease tumor suppressor/Mitogen-activated protein kinase kinase kinase 11; test: PROTAC activity at VHL/MLK3 in human MCF7 cells assessed as protein degradation measured after 24 hrs by Western blot analysis; type: cell-based
Procedure, shortened: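 Endogenous MLK3: cells seeded at 100 000/well, treated next day for 24 h with PROTAC at 0.1–5 μM, DMSO control; immunoblot with GAPDH or β-actin loading control. Remaining MLK3 percentage plotted against concentration to derive DC50 and Dmax.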
Target sequence in this assay (Q16584 whole entry): as the sequence (Q16584 whole entry, looked up) above
Target sequence in this assay (P40337 whole entry): as the sequence (P40337 whole entry, looked up) above

MCF7 [6] = test: Effect on MLK3 mRNA level in human MCF7 cells at 1 uM measured after 24 hrs by RT-qPCR analysis; type: functional, cell-based
Procedure, shortened: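 Total RNA extracted from MCF-7 and MDA-MB-468 cells 24 h after PROTAC treatment, purity and concentration checked spectrophotometrically, reverse transcribed to cDNA and MLK3 transcript quantified by RT-qPCR.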

[7] = molecular target: T1, von Hippel-Lindau disease tumor suppressor/Mitogen-activated protein kinase kinase kinase 11; test: PROTAC activity at VHL/MLK3 in human MCF7 cells assessed as protein degradation at 1 uM measured after 24 hrs by immunoblot analysis; type: cell-based
Procedure, shortened: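 MCF-7 and MDA-MB-468 cells were treated for 24 h across 0.1–5 μM, with DMSO as control. MLK3 was immunoblotted and quantified as percent remaining versus concentration, from which DC50 and Dmax were derived.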
Target sequence in this assay (P40337 whole entry, looked up): as above
Target sequence in this assay (Q16584 whole entry, looked up): as the sequence (Q16584 whole entry, looked up) above

[8] = molecular target: von Hippel-Lindau disease tumor suppressor/Mitogen-activated protein kinase kinase kinase 21 (Homo sapiens) (UniProt P40337+Q5TCX8); test: PROTAC activity at VHL/MLK4 in human MDA-MB-468 cells assessed as protein degradation at 1 uM incubated for 24 hrs by immunoblot analysis; type: cell-based
Procedure, shortened: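 Endogenous MLK1, MLK2 or MLK4 levels in MCF-7 and MDA-MB-468 cells. Cells were grown in high-glucose DMEM with 10% FBS, seeded at 100 000 cells/well and treated the next day for 24 h, with DMSO as control. Lysis was in RIPA with protease inhibitor, followed by 10% SDS-PAGE, nitrocellulose transfer and ECL immunoblot with GAPDH or β-actin as loading control.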

MCF7 [9] = test: Inhibition of colony formation in human MCF7 cells at 1 uM incubated for 15 days by crystal violet staining based analysis; type: functional, cell-based; settings: time 15.0 day
Procedure, shortened: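 5000 cells per 6 cm plate in triplicate with 1 μM PROTAC or DMSO, medium changed every 5 days; colonies stained with crystal violet after 14–15 days. Three independent experiments, mean ± SD, unpaired t-test against control.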

MCF7 [10] = test: Inhibition of colony formation in human MCF7 cells harboring siMLK3 by crystal violet staining based analysis; type: functional, cell-based
Procedure, shortened: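 MCF-7 or MDA-MB-468 seeded at 10 000 cells/well, transfected next day with MAP3K11 SMARTpool siRNA or nontargeting control siRNA; crystal violet staining 7 days after transfection. Knockdown confirmed by immunoblot.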

MDA-MB-468 = test: Induction of apoptosis in human MDA-MB-468 cells at 1 uM measured after 48 hrs by Annexin V-FITC/PI staining based flow cytometry; type: functional, cell-based
Procedure, shortened: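 Cells seeded at 50 000/well, treated 48 h with 1 μM PROTAC or DMSO; cells plus supernatant stained with Alexa Fluor488 Annexin V for 30 min at room temperature in the dark, PI added 5 min before flow cytometry. At least three repeats.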

MCF7 [11] = test: Effect on cell cycle in human MCF7 cells at 1 uM measured after 48 hrs by PI staining based flow cytometry; type: functional
Procedure, shortened: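 Cells seeded at 50 000/well, exposed to 1 μM PROTAC or DMSO for 48 h, trypsinized, fixed in ice-cold methanol and held at –20 °C; next day stained with PI/RNase solution and read by flow cytometry. Two independent experiments.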

[12] = PROTAC activity at IAP/MLK1 in human MCF7 cells assessed as protein degradation at 1 uM incubated for 24 hrs by immunoblot analysis

Chain of von Hippel-Lindau disease tumor suppressor/Mitogen-activated protein kinase kinase kinase 21 (Homo sapiens) (P40337 whole entry, looked up): as the sequence (P40337 whole entry, looked up) above
Chain of von Hippel-Lindau disease tumor suppressor/Mitogen-activated protein kinase kinase kinase 21 (Homo sapiens) (Q5TCX8 whole entry, looked up): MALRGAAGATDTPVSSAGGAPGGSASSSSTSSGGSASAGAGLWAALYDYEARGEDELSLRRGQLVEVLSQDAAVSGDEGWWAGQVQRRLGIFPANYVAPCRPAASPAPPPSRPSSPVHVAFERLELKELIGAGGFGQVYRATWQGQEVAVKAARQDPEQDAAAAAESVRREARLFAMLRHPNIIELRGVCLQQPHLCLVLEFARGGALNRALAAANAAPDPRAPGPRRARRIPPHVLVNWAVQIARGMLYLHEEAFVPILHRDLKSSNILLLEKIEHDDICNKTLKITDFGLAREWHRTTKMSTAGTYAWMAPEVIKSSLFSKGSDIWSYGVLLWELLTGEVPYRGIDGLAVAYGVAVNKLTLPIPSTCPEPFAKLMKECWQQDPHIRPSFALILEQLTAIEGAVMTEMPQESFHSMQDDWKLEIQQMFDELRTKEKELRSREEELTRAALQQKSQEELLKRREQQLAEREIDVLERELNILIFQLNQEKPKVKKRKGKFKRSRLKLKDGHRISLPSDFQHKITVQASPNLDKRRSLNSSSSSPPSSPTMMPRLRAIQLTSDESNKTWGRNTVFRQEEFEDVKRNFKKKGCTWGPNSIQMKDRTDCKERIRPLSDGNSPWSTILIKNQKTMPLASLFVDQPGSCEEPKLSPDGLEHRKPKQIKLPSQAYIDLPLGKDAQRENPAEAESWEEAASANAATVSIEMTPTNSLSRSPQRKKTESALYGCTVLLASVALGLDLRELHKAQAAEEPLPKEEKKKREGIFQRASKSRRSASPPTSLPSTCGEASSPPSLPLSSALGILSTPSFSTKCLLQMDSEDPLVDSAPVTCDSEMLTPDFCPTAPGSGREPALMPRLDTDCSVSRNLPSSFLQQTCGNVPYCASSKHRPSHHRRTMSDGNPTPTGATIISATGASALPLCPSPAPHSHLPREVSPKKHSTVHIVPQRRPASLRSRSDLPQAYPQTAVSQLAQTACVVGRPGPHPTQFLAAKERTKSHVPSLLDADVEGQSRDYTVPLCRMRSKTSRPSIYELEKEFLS
Chain of von Hippel-Lindau disease tumor suppressor/Mitogen-activated protein kinase kinase kinase 10 (Homo sapiens) (P40337 whole entry, looked up): as the sequence (P40337 whole entry, looked up) above
Chain of von Hippel-Lindau disease tumor suppressor/Mitogen-activated protein kinase kinase kinase 10 (Homo sapiens) (Q02779 whole entry, looked up): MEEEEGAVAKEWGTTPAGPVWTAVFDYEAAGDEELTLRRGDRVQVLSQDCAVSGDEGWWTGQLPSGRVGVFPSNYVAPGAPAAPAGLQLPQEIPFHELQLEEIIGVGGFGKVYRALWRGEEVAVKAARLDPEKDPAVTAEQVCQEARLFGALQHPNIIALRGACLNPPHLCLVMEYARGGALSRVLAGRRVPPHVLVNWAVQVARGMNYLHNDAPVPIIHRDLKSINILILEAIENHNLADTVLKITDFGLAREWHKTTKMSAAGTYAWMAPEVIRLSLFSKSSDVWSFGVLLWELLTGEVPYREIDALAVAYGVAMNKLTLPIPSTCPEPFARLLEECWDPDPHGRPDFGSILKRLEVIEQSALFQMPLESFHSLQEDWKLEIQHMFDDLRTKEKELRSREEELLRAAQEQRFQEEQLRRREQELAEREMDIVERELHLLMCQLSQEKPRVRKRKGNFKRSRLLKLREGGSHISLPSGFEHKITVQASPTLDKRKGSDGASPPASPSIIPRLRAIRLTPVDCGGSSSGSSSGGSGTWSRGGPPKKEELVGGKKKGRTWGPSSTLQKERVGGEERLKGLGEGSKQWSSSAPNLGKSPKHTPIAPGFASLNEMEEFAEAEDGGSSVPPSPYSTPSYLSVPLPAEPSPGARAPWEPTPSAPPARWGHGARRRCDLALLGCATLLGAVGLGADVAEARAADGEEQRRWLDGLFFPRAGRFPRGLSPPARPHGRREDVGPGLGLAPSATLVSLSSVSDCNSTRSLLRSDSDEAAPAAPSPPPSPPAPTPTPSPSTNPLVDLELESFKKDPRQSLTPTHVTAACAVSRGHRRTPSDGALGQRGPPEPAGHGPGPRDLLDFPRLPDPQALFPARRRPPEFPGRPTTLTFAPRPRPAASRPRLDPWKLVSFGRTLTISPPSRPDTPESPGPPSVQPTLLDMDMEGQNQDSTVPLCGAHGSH

Compound: CCSCc1ccc2c(c1)c1c3c(c4c5cc(CSCC)ccc5n5c4c1n2[C@H]1C[C@](O)(C(=O)NCCOCCOCCOCC(=O)N[C@H](C(=O)N2C[C@H](O)C[C@H]2C(=O)N[C@@H](C)c2ccc(-c4scnc4C)cc2)C(C)(C)C)[C@]5(C)O1)CNC3=O
- Activity [1]: 100%
- Activity [2]: inactive
- Activity [3]: Active
- T1/2 [4]: 4 h
- DC50 [5]: 50 nM
- Activity (MCF7 [6]): inactive
- Activity [7]: Active
- Activity [8]: inactive
- inhibition (MCF7 [9]): inactive
- inhibition (MCF7 [10]): inactive
- Activity (MDA-MB-468): Active
- Activity (MCF7 [11]): inactive
- Activity [12]: inactive
